Source: ChEMBL document CHEMBL1124260, “Synthesis and antitumor activity of quaternary ellipticine glycosides, a series of novel and highly active antitumor agents” (1988)

How the values were obtained:
Mus musculus [1] = experiment: Inhibition of sc implanted syngeneic colon 38 carcinoma by ip administration at 30 mg/kg on 1, 3, 5, 7, 9 days measured as inhibition ratio; type: functional; details: route intraperitoneal
How it was run: (§1)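 Tumor homogenate (70 mg) implanted into the axillary region of female BDF1 mice. Drug dissolved in 0.9% NaCl and diluted with saline just before use, then given ip on days 1, 3, 5, 7 and 9. Tumor length and width were measured by caliper on day 20 after inoculation and converted to estimated weight. Result reported as treated vs control tumor weight, T/C %.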

Mus musculus [2] = experiment: Number of survivors out of 6 ip implanted P388 leukemia in mouse after ip administration of 5 mg/kg after 80 days; type: functional; details: route intraperitoneal
How it was run: (§2)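 P388 leukemia, 10^6 ascitic cells implanted ip in female BDF1 mice. Drug in saline given ip for 5 consecutive days from 24 h after transplant. Groups of six per dose level. Survivors/total recorded at the 80-day end of observation; ILS % from treated/control mean survival time.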

Mus musculus [3] = experiment: Effect on ip implanted syngeneic B16 melanoma by ip administration for 9 days at 5 mg/kg was measured as increase in mean life span; details: 216 h
Mus musculus [4] = experiment: Effect on ip implanted EAC by ip administration for 5 days at 20 mg/kg was measured as increase in mean life span; type: functional; details: 120 h, route intraperitoneal
How it was run: (§3)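 Drug in 0.9% NaCl was given ip for 5 consecutive days from 24 h after inoculation. ILS % came from treated vs control mean survival time, followed for 80 days.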

Mus musculus [5] = experiment: Antitumor activity against ip implanted P388 leukemia in mouse after ip administration of 40 mg/kg for 5 days expressed as increase in mean life span; type: functional; details: 120 h, route intraperitoneal
How it was run: (§4)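 Saline-dissolved drug was given ip daily for 5 consecutive days, beginning 24 h post-transplant. ILS % was calculated from treated vs control mean survival time over an 80-day observation period.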

Mus musculus [6] = experiment: Antitumor activity against ip implanted P388 leukemia in mouse after ip administration of 20 mg/kg for 5 days expressed as increase in mean life span; type: functional; details: 120 h, route intraperitoneal; how it was run: as §4
Mus musculus [7] = experiment: Number of survivors out of 6 ip implanted P388 leukemia in mouse after ip administration of 20 mg/kg after 80 days; type: functional; details: route intraperitoneal; how it was run: as §2
Mus musculus [8] = experiment: Effect on ip implanted sarcoma 180 by ip administration for 5 days at 20 mg/kg was measured as increase in mean life span; type: functional; details: Sarcoma-180, ip, 120 h, route intraperitoneal
How it was run: (§5)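 Saline-dissolved drug was dosed ip daily for 5 consecutive days starting 24 h later. Readout was ILS % (mean survival time of treated vs control) over an 80-day observation.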

Mus musculus [9] = experiment: Antitumor activity against ip implanted P388 leukemia in mouse after ip administration of 1.25 mg/kg for 5 days expressed as increase in mean life span; type: functional; details: 120 h, route intraperitoneal; how it was run: as §4
Mus musculus [10] = experiment: Effect on ip implanted sarcoma 180 by ip administration for 5 days at 10 mg/kg was measured as increase in mean life span; type: functional; details: Sarcoma-180, ip, 120 h, route intraperitoneal; how it was run: as §5
Mus musculus [11] = experiment: Inhibition of sc implanted syngeneic colon 38 carcinoma by ip administration at 20 mg/kg on 1, 3, 5, 7, 9 days measured as inhibition ratio; type: functional; details: route subcutaneous; how it was run: as §1
Mus musculus [12] = experiment: Antitumor activity against ip implanted L1210 leukemia in mouse after ip administration of 10 mg/kg for 5 days expressed as increase in mean life span; type: functional; details: Mus musculus, L1210, ip, 120 h, route intraperitoneal
How it was run: (§6)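 Drug was dissolved in 0.9% NaCl, diluted just before use and given ip once daily for 5 consecutive days, starting 24 h after transplant. ILS % = mean survival time of treated vs control mice, observed for 80 days.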

Mus musculus [13] = experiment: Number of survivors out of 6 ip implanted P388 leukemia in mouse after iv administration of 16 mg/kg after 80 days
Mus musculus [14] = experiment: Effect on ip implanted sarcoma 180 by ip administration for 5 days at 40 mg/kg was measured as increase in mean life span; type: functional; details: Sarcoma-180, ip, 120 h, route intraperitoneal; how it was run: as §5
Mus musculus [15] = experiment: Antitumor activity against ip implanted P388 leukemia in mouse after iv administration of 16 mg/kg for 5 days expressed as increase in mean life span; details: 120 h
Mus musculus [16] = experiment: Number of survivors out of 6 ip implanted EAC leukemia mouse tested after 80 days at 10 mg/kg; type: functional; details: route intraperitoneal
How it was run: (§7)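 Drug dissolved and diluted in saline just before use, given ip for 5 consecutive days starting 24 h after implant. Six mice per dose. Survivors counted at 80 days; ILS % taken from mean survival time of treated vs control mice.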

Mus musculus [17] = experiment: Antitumor activity against ip implanted P388 leukemia in mouse after ip administration of 10 mg/kg for 5 days expressed as increase in mean life span; type: functional; details: 120 h, route intraperitoneal; how it was run: as §4
Mus musculus [18] = experiment: Number of survivors out of 6 ip implanted L1210 leukemia mouse, tested after 80 days at 30 mg/kg; type: functional; details: route intraperitoneal
How it was run: (§8)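 Female BDF1 mice implanted ip with ascitic fluid holding 10^5 L1210 cells. Saline-dissolved drug given ip daily on days 1-5, starting 24 h after implant. Six mice per dose group, followed 80 days. Survivors/total counted at day 80; ILS % from mean survival time vs controls.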

Mus musculus [19] = experiment: Antitumor activity against ip implanted L1210 leukemia in mouse after ip administration of 30 mg/kg for 5 days expressed as increase in mean life span; type: functional; details: Mus musculus, L1210, ip, 120 h, route intraperitoneal; how it was run: as §6
Mus musculus [20] = experiment: Antitumor activity against ip implanted L1210 leukemia in mouse after iv administration of 8 mg/kg for 5 days expressed as increase in mean life span; details: 120 h
Mus musculus [21] = experiment: Effect on ip implanted EAC by ip administration for 5 days at 10 mg/kg was measured as increase in mean life span; type: functional; details: 120 h, route intraperitoneal; how it was run: as §3
Mus musculus [22] = experiment: Effect on ip implanted syngeneic B16 melanoma by ip administration for 9 days at 2.5 mg/kg was measured as increase in mean life span; details: 216 h
Mus musculus [23] = experiment: Number of survivors out of 6 ip implanted sarcoma 180 leukemia mouse tested after 80 days at 40 mg/kg; type: functional; details: route intraperitoneal; how it was run: as §7
Mus musculus [24] = experiment: Antitumor activity against ip implanted L1210 leukemia in mouse after ip administration of 20 mg/kg for 5 days expressed as increase in mean life span; type: functional; details: 120 h, route intraperitoneal; how it was run: as §6
Mus musculus [25] = experiment: Number of survivors out of 6 ip implanted P388 leukemia in mouse after ip administration of 10 mg/kg after 80 days; type: functional; details: route intraperitoneal; how it was run: as §2
Mus musculus [26] = experiment: Effect on ip implanted syngeneic B16 melanoma by ip administration for 9 days at 10 mg/kg was measured as increase in mean life span; details: 216 h
Mus musculus [27] = experiment: Antitumor activity against ip implanted L1210 leukemia in mouse after ip administration of 40 mg/kg for 5 days expressed as increase in mean life span; type: functional; details: 120 h, route intraperitoneal; how it was run: as §6
Mus musculus [28] = experiment: Antitumor activity against ip implanted L1210 leukemia in mouse after ip administration of 1.25 mg/kg for 5 days expressed as increase in mean life span; type: functional; details: 120 h, route intraperitoneal; how it was run: as §6
Mus musculus [29] = experiment: Antitumor activity against ip implanted P388 leukemia in mouse after ip administration of 5 mg/kg for 5 days expressed as increase in mean life span; type: functional; details: 120 h, route intraperitoneal; how it was run: as §4
Mus musculus [30] = experiment: Antitumor activity against ip implanted L1210 leukemia in mouse after ip administration of 5 mg/kg for 5 days expressed as increase in mean life span; type: functional; details: Mus musculus, L1210, ip, 120 h, route intraperitoneal; how it was run: as §6
Mus musculus [31] = experiment: Number of survivors out of 6 ip implanted EAC leukemia mouse tested after 80 days at 20 mg/kg; type: functional; details: route intraperitoneal; how it was run: as §7
Mus musculus [32] = experiment: Number of survivors out of 6 ip implanted L1210 leukemia in mouse after ip administration of 20 mg/kg after 80 days; type: functional; details: route intraperitoneal; how it was run: as §8
Mus musculus [33] = experiment: Effect on ip implanted syngeneic B16 melanoma by ip administration of 20 mg/kg for 9 days measured as increase in mean life span; details: 216 h
Mus musculus [34] = experiment: Effect on ip implanted EAC by ip administration for 5 days at 40 mg/kg was measured as increase in mean life span; type: functional; details: 120 h, route intraperitoneal; how it was run: as §3
Mus musculus [35] = experiment: Antitumor activity against ip implanted P388 leukemia in mouse after iv administration of 8 mg/kg for 5 days expressed as increase in mean life span; details: 120 h
Mus musculus [36] = experiment: Effect on ip implanted EAC by ip administration for 5 days at 5 mg/kg was measured as increase in mean life span; type: functional; details: 120 h, route intraperitoneal; how it was run: as §3
Mus musculus [37] = experiment: Antitumor activity against ip implanted L1210 leukemia in mouse after iv administration of 16 mg/kg for 5 days expressed as increase in mean life span; details: 120 h
Mus musculus [38] = experiment: Number of survivors out of 6 ip implanted EAC leukemia mouse tested after 80 days at 40 mg/kg; type: functional; details: route intraperitoneal; how it was run: as §7
Mus musculus [39] = experiment: Number of survivors out of 6 ip implanted L1210 leukemia in mouse after ip administration of 10 mg/kg after 80 days; type: functional; details: route intraperitoneal; how it was run: as §8

## Cc1c2cc[n+]([C@@H]3O[C@H](CO)[C@H](O)[C@H]3O)cc2c(C)c2c1[nH]c1ccc(O)cc12.[Cl-]
Mus musculus [1]
  T/C: 2%
Mus musculus [2]
  Cures: 3
Mus musculus [3]
  ILS at 5 mg/kg: 42%
Mus musculus [4]
  ILS at 20 mg/kg: > 380%
Mus musculus [5]
  ILS at 40 mg/kg: 112%
Mus musculus [6]
  ILS at 20 mg/kg: > 628%
Mus musculus [7]
  Cures: 5
Mus musculus [8]
  ILS at 20 mg/kg: > 318%
Mus musculus [9]
  ILS at 1.25 mg/kg: 110%
Mus musculus [10]
  ILS at 10 mg/kg: 69%
Mus musculus [11]
  T/C: 36%
Mus musculus [12]
  ILS at 10 mg/kg: > 272%
Mus musculus [13]
  Cures: 2
Mus musculus [14]
  ILS at 40 mg/kg: > 335%
Mus musculus [15]
  ILS at 16 mg/kg: > 417%
Mus musculus [16]
  Cures: 2
Mus musculus [17]
  ILS at 10 mg/kg: > 376%
Mus musculus [18]
  Cures: 4
Mus musculus [19]
  ILS at 30 mg/kg: > 682%
Mus musculus [20]
  ILS at 8 mg/kg: 102%
Mus musculus [21]
  ILS at 10 mg/kg: > 318%
Mus musculus [22]
  ILS at 2.5 mg/kg: 38%
Mus musculus [23]
  Cures: 2
Mus musculus [24]
  ILS at 20 mg/kg: > 244%
Mus musculus [25]
  Cures: 2
Mus musculus [26]
  ILS at 10 mg/kg: 64%
Mus musculus [27]
  ILS at 40 mg/kg: 59%
Mus musculus [28]
  ILS at 1.25 mg/kg: 55%
Mus musculus [29]
  ILS at 5 mg/kg: > 418%
Mus musculus [30]
  ILS at 5 mg/kg: 73%
Mus musculus [31]
  Cures: 3
Mus musculus [32]
  Cures: 1
Mus musculus [33]
  ILS at 20 mg/kg: 52%
Mus musculus [34]
  ILS at 40 mg/kg: > 501%
Mus musculus [35]
  ILS at 8 mg/kg: 122%
Mus musculus [36]
  ILS at 5 mg/kg: 125%
Mus musculus [37]
  ILS at 16 mg/kg: 168%
Mus musculus [38]
  Cures: 5
Mus musculus [39]
  Cures: 1
